{"source": "paper PMC3842382", "about": "(Journal of medicinal chemistry, 2013)", "key": {"[1]": {"system": "Na+ currents in rat embryonic cortical neurons", "experiment": "Whole-cell patch-clamp electrophysiology of Na+ currents in cortical neurons", "type": "cell-based", "conditions": "20 μM", "method_in_brief": "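Cortical neurons from embryonic day 19 rat cortices were cultured 7–10 days in vitro. Whole-cell voltage clamp was run at room temperature in external solution containing 100 mM NaCl, TEA-Cl, CdCl2, NiCl2 and 4-AP (HEPES, pH 7.3), with 20 μM test compound or 0.1% DMSO control. Slow inactivation was read as the fraction of current available at −50 mV. V1/2 and k came from Boltzmann fits to individual recordings, averaged as mean ± SEM.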"}, "[2]": {"system": "Na+ currents in mouse CAD cells", "experiment": "Whole-cell patch-clamp electrophysiology of Na+ currents in CAD cells", "type": "cell-based"}, "mice [3]": {"system": "mice", "experiment": "iv Metrazol test", "type": "in vivo", "conditions": "ip, 25 mg/kg and 81 mg/kg"}, "mice [4]": {"system": "mice", "experiment": "Maximal electroshock seizure", "type": "in vivo", "conditions": "Mus musculus, ip, read-out: MES ED50"}, "mice [5]": {"system": "mice", "conditions": "ip; cited from earlier work"}, "rat": {"system": "rat", "conditions": "oral; cited from earlier work"}, "[6]": {"system": "Na+ currents in mouse CAD cells", "conditions": "cited from earlier work"}, "mice [7]": {"system": "mice", "conditions": "cited from earlier work"}}}
{"molecule": "Cl.NCc1ccc(-c2cccc(OC(F)(F)F)c2)cc1", "note": "[Compound 8, (3′-Trifluoromethoxybiphenyl-4-yl)methylammonium Chloride]", "values": [{"measurement": "effect on steady-state activation (V1/2 and k)", "setting": "[1]", "value": "unchanged"}, {"measurement": "frequency (use)-dependent inhibition of Na+ currents", "setting": "[1]", "value": "did not exhibit"}, {"measurement": "extent of slow inactivation (fraction of current available at −50 mV)", "setting": "[1]; vehicle DMSO 0.41", "value": "0.17 ± 0.03"}, {"measurement": "change in slope values of fast inactivation", "setting": "[1]; vs control", "value": "no commensurate significant changes"}, {"measurement": "hyperpolarizing shift of V1/2 of steady-state fast inactivation", "setting": "[1]; vs control", "value": "~15.7", "unit": "mV"}, {"measurement": "effect on Na+ channel steady-state activation", "setting": "[2]", "value": "did not affect"}, {"measurement": "effect on slopes of fast inactivation", "setting": "[2]", "value": "not affected"}, {"measurement": "frequency (use)-dependent inhibition of Na+ currents", "setting": "[2]; 10 μM, 10 Hz", "value": "did not exhibit"}, {"measurement": "seizure threshold vs control group", "setting": "mice [3]", "value": "no statistical difference from the control group"}]}
{"molecule": "Cl.NCc1ccc(-c2ccccc2)cc1", "note": "[Compound 2, (Biphenyl-4-yl)methylammonium Chloride]", "values": [{"measurement": "ED50", "setting": "mice [4]", "value": "30 to 100", "unit": "mg/kg"}]}
{"molecule": "CCCC(CCC)C(=O)O", "note": "[valproate]", "values": [{"measurement": "MES ED50", "setting": "mice [5]", "value": "270 [0.25] (250-340) mg/kg"}, {"measurement": "MES ED50", "setting": "rat", "value": "490 [0.5] (350-730) mg/kg"}]}
{"molecule": "NCc1ccc(OCc2cccc(F)c2)cc1", "note": "[Compound 22]", "values": [{"measurement": "effect on fast inactivation", "setting": "[6]", "value": "affected fast inactivation"}, {"measurement": "frequency (use)-dependent blockage of Na+ currents", "setting": "[6]", "value": "displayed frequency (use)-dependent blockage"}]}
{"molecule": "COC[C@@H](NC(C)=O)C(=O)NCc1ccccc1", "note": "[Compound 1, Lacosamide]", "values": [{"measurement": "anticonvulsant activity in scMet model", "setting": "mice [7]", "value": "did not display anticonvulsant activity"}]}
{"molecule": "CCC1(c2ccccc2)C(=O)NC(=O)NC1=O", "note": "[phenobarbital]", "values": [{"measurement": "MES ED50", "setting": "mice [5]", "value": "22 [1.0] (15-23) mg/kg"}, {"measurement": "MES ED50", "setting": "rat", "value": "9.1 [5.0] (7.6-12) mg/kg"}]}
